Compound activity from PubChem BioAssay.
PKA-R2B activ: activates the human PKA-R2B holoenzyme complex; P22694+P31323; PKA-R2B holoenzyme dissociation, Cy5-IP20 fluorescence polarization; R2B truncated from residue 108, S112A mutant; 0% DMSO only, 100% 113 µM cGMP; activation, % at 11.4 µM; hit rate 0.079% among 340,000; AID 504700;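 active = activation above a cutoff set at the mean over all compounds plus 3 SD, cut at about 18% in these data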;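 note: higher means more holoenzyme dissociation and a rise in polarization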
Rin1-Abl PPI inh: inhibitors of human Rin1-Abl protein interaction; P00519+Q13671; TR-FRET Rin1/Abl binding, biochemical; inhibition, % at 7.35 µM; hit rate 0.4% among 360,000; AID 588664; in the data active = inhibition above about 5%, passing the limit was not always enough
Target sequence (P00519 whole entry, looked up): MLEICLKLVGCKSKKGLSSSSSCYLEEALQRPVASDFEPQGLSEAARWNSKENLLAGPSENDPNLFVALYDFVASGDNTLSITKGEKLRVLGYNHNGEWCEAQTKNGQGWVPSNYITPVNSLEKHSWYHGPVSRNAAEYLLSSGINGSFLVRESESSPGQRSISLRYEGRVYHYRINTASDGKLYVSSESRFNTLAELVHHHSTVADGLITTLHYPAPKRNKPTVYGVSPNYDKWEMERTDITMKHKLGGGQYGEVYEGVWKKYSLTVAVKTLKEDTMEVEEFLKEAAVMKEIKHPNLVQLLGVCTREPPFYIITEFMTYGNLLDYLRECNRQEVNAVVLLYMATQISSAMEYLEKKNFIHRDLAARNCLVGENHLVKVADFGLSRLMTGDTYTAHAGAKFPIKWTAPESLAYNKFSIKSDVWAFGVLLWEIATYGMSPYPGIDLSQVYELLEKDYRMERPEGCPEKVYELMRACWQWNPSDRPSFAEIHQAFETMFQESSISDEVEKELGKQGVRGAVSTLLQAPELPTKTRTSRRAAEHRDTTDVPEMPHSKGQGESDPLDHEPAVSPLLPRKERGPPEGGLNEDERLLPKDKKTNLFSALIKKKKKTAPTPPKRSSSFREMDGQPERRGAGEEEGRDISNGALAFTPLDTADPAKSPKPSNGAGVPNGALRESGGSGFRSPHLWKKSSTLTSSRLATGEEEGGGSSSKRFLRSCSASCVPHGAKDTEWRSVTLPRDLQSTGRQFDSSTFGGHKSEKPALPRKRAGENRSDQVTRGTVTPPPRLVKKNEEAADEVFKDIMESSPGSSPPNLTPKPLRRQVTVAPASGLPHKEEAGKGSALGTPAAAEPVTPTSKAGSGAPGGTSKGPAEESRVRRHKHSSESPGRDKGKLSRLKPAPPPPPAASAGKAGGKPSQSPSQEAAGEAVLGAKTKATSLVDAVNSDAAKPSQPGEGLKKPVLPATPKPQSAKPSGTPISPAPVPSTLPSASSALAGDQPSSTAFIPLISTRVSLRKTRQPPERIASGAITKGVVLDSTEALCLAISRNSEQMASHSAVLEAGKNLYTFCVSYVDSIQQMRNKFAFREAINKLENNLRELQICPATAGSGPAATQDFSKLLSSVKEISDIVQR
Target sequence (Q13671 whole entry, looked up): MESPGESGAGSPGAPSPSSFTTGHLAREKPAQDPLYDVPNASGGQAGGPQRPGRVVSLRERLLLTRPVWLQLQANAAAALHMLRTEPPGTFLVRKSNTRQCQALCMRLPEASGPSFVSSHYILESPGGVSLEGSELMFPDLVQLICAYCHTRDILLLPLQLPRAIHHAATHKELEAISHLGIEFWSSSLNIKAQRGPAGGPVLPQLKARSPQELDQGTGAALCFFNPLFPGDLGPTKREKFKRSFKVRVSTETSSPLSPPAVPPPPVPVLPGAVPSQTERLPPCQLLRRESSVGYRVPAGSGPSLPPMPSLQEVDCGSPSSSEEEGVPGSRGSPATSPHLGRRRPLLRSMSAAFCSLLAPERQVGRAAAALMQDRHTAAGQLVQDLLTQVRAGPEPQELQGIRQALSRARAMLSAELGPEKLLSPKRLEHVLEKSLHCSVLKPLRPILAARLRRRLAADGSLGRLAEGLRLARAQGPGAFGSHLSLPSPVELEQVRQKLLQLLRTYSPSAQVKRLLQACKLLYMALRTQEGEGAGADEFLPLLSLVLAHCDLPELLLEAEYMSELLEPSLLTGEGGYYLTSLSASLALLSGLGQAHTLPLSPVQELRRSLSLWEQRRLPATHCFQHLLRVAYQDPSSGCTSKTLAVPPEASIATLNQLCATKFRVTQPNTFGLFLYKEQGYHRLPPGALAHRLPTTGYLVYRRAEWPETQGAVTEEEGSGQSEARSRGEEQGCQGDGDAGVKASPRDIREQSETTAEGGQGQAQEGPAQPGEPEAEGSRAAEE
Cardio protect: modulators protecting cardiomyocytes from myocardial damage. H9c2 cardiomyocytes, H2O2 injury protection, ATPLite, 2 h. protection from H2O2 cell death, % at 20 µM. hit rate 0.63% among 360,000. AID 588492;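 active = compounds giving at least 50% protection of heart cells from peroxide-induced death in the single-dose screen, raw or plate-pattern-corrected value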
TbMetRS inhib: Trypanosoma brucei MetRS inhibition; purified T. brucei MetRS, ATP depletion, Kinase-Glo luminescence; AID 624268; inhibition, % at 11.9 µM; hit rate 0.4% among 360,000;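 active = inhibition above a per-plate cutoff of the control wells' mean inhibition plus 3 SD, cut at about 5.5% in these data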
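System: purified T. brucei MetRS enzyme / Detection: Kinase-Glo luciferase luminescence reporting remaining unconsumed ATP / Medium: HEPES buffer with MgCl2, KCl, DTT, spermine, BSA, pyrophosphatase / Replication: singlicate, one well per compound / Evaluation: percent inhibition relative to median high and low control wells / Schedule: 2 h aminoacylation at 25 °C after 15 min preincubation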
PKA-R1A activ: activators of PKA-R1A complex; hit rate 0.083% among 340,000; activation, % at 11.4 µM; P00514+P68181; PKA-R1A dissociation, Cy5-IP20 fluorescence polarization; scaled: DMSO 0%, 113 µM cGMP 100%;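 active = percent activation above the mean of all tested compounds plus 3 SD, cut at about 19% in these data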;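 note: higher means more PKAc released from R1A so a rise in polarization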
Rin1-Abl confirm: Rin1-Abl interaction inhibition confirmation; shares compounds with Rin1-Abl PPI inh; TR-FRET Rin1-Abl binding, purified proteins; inhibition, % at 7.35 µM; hit rate 49% among 1,300
GFP quench-1: quenches GFP fluorescence, counter-screen for Rin1-Abl inhibitors; inhibition, % at 6.75 µM; shares compounds with Rin1-Abl PPI inh; inhibitors/quenchers counterscreen; AID 602125; hit rate 8.5% among 1,300;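 note: ABL1-eGFP fusion protein alone without its partner RIN1-SBP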
GFP quench dose: quenches GFP in dose response, Rin1-Abl counter-screen; shares compounds with Rin1-Abl PPI inh; GFP fluorescence interference/quenching counterscreen; IC50, µM; 230 tested, under 10 active; call rule not given here;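 note: ABL1-eGFP fusion protein alone without its RIN1 binding partner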
GFP quench-2: quenches GFP fluorescence in Rin1-Abl counterscreen; shares compounds with Rin1-Abl PPI inh; GFP fluorescence quenching counterscreen, biochemical; IC50, µM; 25 tested, under 10 active; call rule not given here
TbMetRS confirm: confirmation of Trypanosoma brucei MetRS inhibitors; shares compounds with TbMetRS inhib; AID 624412; T. brucei MetRS enzyme, luminescence (ATP depletion); hit rate 93% among 1,400; inhibition, % at 11.9 µM; in the data active = inhibition above about 7%
Jurkat cytotox: Jurkat T cell cytotoxicity for MetRS hits. shares compounds with TbMetRS inhib. Jurkat cells viability, ATP luminescence. inhibition, % at 8.3 µM. hit rate 12% among 1,400. AID 624413; in the data active = inhibition above about 15%
TbMetRS FP orth: inhibits T. brucei methionyl tRNA synthetase in orthogonal FP test; shares compounds with TbMetRS inhib; purified T. brucei MetRS, fluorescence polarization; inhibition, % at 11.9 µM; hit rate 44% among 1,400; in the data active = inhibition above about 17%
A number is an active result; – = inactive; · = no result given; ! = not confirmed by another sample. This is a sample that favours compounds with a hit; in the whole collection about 1.5% have one here. Cut-off read from the data, not from the text of the source, unless noted: active = inhibition above about 6.5%; inactive = the rest.

SMILES | PKA-R2B activ | Rin1-Abl PPI inh | Cardio protect | TbMetRS inhib | PKA-R1A activ | Rin1-Abl confirm | GFP quench-1 | TbMetRS confirm | Jurkat cytotox | TbMetRS FP orth | others
C=CCN(CC=C)C(=O)CCN1CC1C (stereo not drawn) | – | – | – | – | – | · | · | · | · | ·
COc1ccc(Cn2c(N)c(C(=O)NCc3ccco3)c3nc4ccccc4nc32)cc1OC | – | 15.3 | – | 8.0 | – | – | – | – | – | –
O=c1[nH]c(=O)n(-c2ccccc2F)c(O)c1C=NCCC1=CCCCC1 | – | – | – | – | – | · | · | · | · | ·
COc1ccc(C(CC(C)=O)c2c(O)c3ccccc3oc2=O)cc1OC (stereo not drawn) | – | – | – | – | – | · | · | · | · | ·
CC/C(CC(c1ccccc1)c1c(O)c2ccccc2oc1=O)=N\NC(N)=S (stereo not drawn) | – | 5.9 | – | – | – | – | – | · | · | ·
COCCCn1c(N)c(C(=O)OCCOC)c2nc3ccccc3nc21 | – | – | – | – | – | · | · | · | · | ·
Brc1ccc(Oc2cc(Br)c(Br)cc2Br)c(Br)c1 | – | 8.2 | – | – | – | 13.2 | – | · | · | ·
CCN(CC)C(=O)c1ccc(NC(=O)c2ccc(-n3cncn3)c([N+](=O)[O-])c2)cc1 | – | – | – | 8.0 | – | · | · | 43.2 | – | 25.7
CC/C(=N\NC(=S)Nc1ccccc1)c1c(O)[nH]c(=O)[nH]c1=O | – | – | – | – | – | · | · | · | · | ·
CCOC(=O)c1c(NS(=O)(=O)c2ccccc2)n(CCCOC)c2nc3ccccc3nc12 | – | 33.4 | – | 13.6 | – | – | – | – | – | –
O=c1[nH]c(=O)n(-c2ccc(Br)cc2)c(O)c1C=NC(CO)(CO)CO | · | 6.0 | – | – | · | – | – | · | · | ·
CN(C)Cc1c[nH]c2cc([N+](=O)[O-])ccc12 | – | – | – | 6.7 | – | · | · | 30.0 | – | –
CCOC(=O)C(=O)NC1CCSC1=O (stereo not drawn) | – | – | – | – | – | · | · | · | · | ·
CC12CN3CC(C)(CN(C1)C31CCOCC1)C2=O | – | – | – | – | – | · | · | · | · | ·
CSc1ccc(C(=O)C2CCCN(Cc3cc4ccccc4[nH]3)C2)cc1 (stereo not drawn) | – | – | – | 7.1 | – | · | · | 14.8 | – | –
CSc1ccc(C(=O)C2CCCN(Cc3cccnc3)C2)cc1 (stereo not drawn) | – | – | – | – | – | · | · | · | · | ·
CN1CCN(CCOC2c3ccccc3CSc3ccc(Cl)cc32)CC1 (stereo not drawn) | – | – | – | – | – | · | · | · | · | ·
CCOC(=O)N1CCC(NC(=O)CCc2nc(C3=CCN(C)CC3)no2)CC1 | – | 69.6 | – | – | – | 50.0 | – | · | · | · | GFP quench dose=–;GFP quench-2=–
CCCC(C)C(=O)NC1CCSC1=O (stereo not drawn) | – | 4.9 | – | – | – | – | – | · | · | ·
Clc1ccc(CSC(Cn2ccnc2)c2ccc(Cl)cc2Cl)cc1 (stereo not drawn) | – | – | – | – | – | · | · | · | · | ·
CCN(CC)C(=O)c1ccc(NC(=O)c2cccc(C(F)(F)F)c2)cc1 | – | – | – | – | – | · | · | · | · | ·
Cc1ccc2nc3c(cc2c1)CC1(C(=O)N(C)C(=O)N(C)C1=O)C1COCCN31 (stereo not drawn) | – | – | – | 7.1 | – | · | · | – | – | –
Cc1nc2c(=O)n(C)c(=O)nc-2n(C)n1 | – | 37.1 | – | 30.4 | – | 45.4 | – | 21.6 | 91.4 | – | GFP quench dose=–
COC(=O)C1=CO[C@@H](C)[C@H]2CN3CC[C@]4(C(=O)Nc5ccccc54)[C@@H]3C[C@H]12 | – | – | – | – | – | · | · | · | · | ·
Nc1c(C(=O)NC2CCCC2)c2nc3ccccc3nc2n1CC1CCCO1 (stereo not drawn) | – | 19.2 | – | 7.5 | – | – | – | – | – | –
SMILES | PKA-R2B activ | Rin1-Abl PPI inh | Cardio protect | TbMetRS inhib | PKA-R1A activ | Rin1-Abl confirm | GFP quench-1 | TbMetRS confirm | Jurkat cytotox | TbMetRS FP orth | others
CN1CCN(/N=C/c2c(O)n(Cc3ccc(F)cc3)c(=O)[nH]c2=O)CC1 | – | – | – | – | – | · | · | · | · | ·
COCCCNC(=O)c1c(N)n(Cc2ccco2)c2nc3ccccc3nc12 | · | – | – | – | · | · | · | · | · | ·
O=C1NC(=O)C(CCc2ccncc2)(Cc2ccc([N+](=O)[O-])cc2)C(=O)N1 | – | – | – | – | – | · | · | · | · | ·
NC(=O)c1cn(C2OC(CO)C(O)C2O)c2ncnc(N)c12 (stereo not drawn) | – | – | – | 5.9! | – | · | · | 12.1 | 96.8 | –
O=C1Nc2ccccc2C1Cc1nc2ccccc2c(=O)n1-c1ccccc1 (stereo not drawn) | – | – | – | 9.1 | – | · | · | 6.2 | – | –
CCOP(=O)(OCC)C(NC(=O)c1cccc2ccccc12)C(Cl)(Cl)Cl (stereo not drawn) | – | – | – | – | – | · | · | · | · | ·
Clc1ccc(COC(Cn2ccnc2)c2ccc(Cl)cc2Cl)cc1 (stereo not drawn) | – | – | – | 6.1 | – | · | · | 19.6 | – | –
Clc1ccc(C(c2ccc(Cl)cc2)n2cc[n+](CC(OCc3ccc(Cl)cc3Cl)c3ccc(Cl)cc3Cl)c2)cc1 (stereo not drawn) | – | – | – | 8.7 | – | · | · | 13.3 | 82.0 | 178.0
O=C(c1ccco1)N1Cc2ccccc2-n2nncc2C1 | – | – | – | – | – | · | · | · | · | ·
